Activity calls are given as the source filed them. The calls are words filed in the database; no cut-off is given here.
Tests used:
[1] = Toxicity in high fat diet-induced C57BL/6J mouse assessed as reduction in body weight at 170 to 340 mg/kg, po measured every week for 6 weeks; format: organism-based; conditions: in vivo, 1008 h, dose 170-340 mg/kg
Method in brief: (§1)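 Male C57BL/6J mice, six weeks old, fed a 45%-fat diet (HFD) for 15 weeks; chow-fed mice served as controls. Obese mice were randomized to vehicle (0.1% w/v CMC-Na) or 170 or 340 mg/kg, gavaged daily for 6 weeks while diet continued. Body weight, food intake, organ weights, serum lipids, tissue histology (H&E, Oil red O), liver SREBP blots and liver qPCR followed.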

[2] = Toxicity in C57BL/6J mouse assessed as reduction in liver weight at 170 to 340 mg/kg, po measured every week for 6 weeks; format: organism-based; conditions: in vivo, 1008 h, dose 170-340 mg/kg; method in brief: as §1
Mus musculus [3] = assay: Hypolipidemic activity in high fat diet-induced C57BL/6J mouse assessed as reduction in cell size of BAT at 170 to 340 mg/kg, po administered daily for 6 weeks by H and E staining based assay; format: functional, organism-based; conditions: dose 170-340 mg/kg; method in brief: as §1
[4] = MRT (0 to infinity) in Sprague-Dawley rat at 1 mg/kg, iv measured upto 12 hrs by LC-MS/MS analysis; format: ADME, organism-based; conditions: in vivo
Method in brief: (§2)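 Six SD rats split into two groups of three, dosed 1 mg/kg IV or 10 mg/kg orally. IV blood drawn at 2, 5, 15, 30 min and 1, 2, 4, 6, 8, 12 h. Oral blood drawn at 5, 15, 30 min and 1, 2, 4, 6, 8, 12, 24 h. Serum drug measured by LC/MS/MS. Parameters are the average of three runs.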

[5] = Toxicity in high fat diet-induced C57BL/6J mouse assessed as change in kidney morphology at 170 to 340 mg/kg, po administered for 6 weeks by H and E staining-based assay; format: organism-based; conditions: in vivo, 1008 h, dose 170-340 mg/kg; method in brief: as §1
Mus musculus [6] = assay: Hypolipidemic activity in high fat diet-induced C57BL/6J mouse assessed as reduction in serum TC level at 170 to 340 mg/kg, po administered daily for 6 weeks; format: functional, organism-based; conditions: dose 170-340 mg/kg; method in brief: as §1
HepG2 = assay: Down regulation of intracellular TC level in human HepG2 cells at 10 uM measured after 24 hrs; format: functional, cell-based
Method in brief: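 HepG2 cells grown in six-well plates and exposed 24 h to compound at […]. Cells collected in PBS and sonicated (5 s on, 10 s off, 60 s total). Total cholesterol or triglyceride measured with a colorimetric determination kit.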

Mus musculus [7] = assay: Hypoglycemic activity in high fat diet-induced C57BL/6J mouse assessed as improvement in glucose tolerance at 170 to 340 mg/kg, po administered daily for 6 weeks and measured up to 120 mins by OGTT method; format: functional, organism-based; conditions: dose 170-340 mg/kg; method in brief: as §1
Mus musculus [8] = assay: Hypolipidemic activity in high fat diet-induced C57BL/6J mouse assessed as reduction in cell size of WAT at 170 to 340 mg/kg, po administered daily for 6 weeks by H and E staining based assay; format: functional, organism-based; conditions: dose 170-340 mg/kg; method in brief: as §1
Mus musculus [9] = assay: Hypolipidemic activity in high fat diet-fed C57BL/6J mouse assessed as increase in brown fat/body weight ratio at 340 mg/kg/day, po administered for 6 weeks; format: functional, organism-based; method in brief: as §1
[10] = molecular target: T1, Sterol regulatory element-binding protein 1 (Homo sapiens) (UniProt P36956); assay: Induction of SREBP degradation in human HepG2 cells at 10 uM preincubated with MG-132 for 1 hr followed by compound additon and measured after 4 hrs by Western blot analysis; format: cell-based
T1 sequence (whole entry): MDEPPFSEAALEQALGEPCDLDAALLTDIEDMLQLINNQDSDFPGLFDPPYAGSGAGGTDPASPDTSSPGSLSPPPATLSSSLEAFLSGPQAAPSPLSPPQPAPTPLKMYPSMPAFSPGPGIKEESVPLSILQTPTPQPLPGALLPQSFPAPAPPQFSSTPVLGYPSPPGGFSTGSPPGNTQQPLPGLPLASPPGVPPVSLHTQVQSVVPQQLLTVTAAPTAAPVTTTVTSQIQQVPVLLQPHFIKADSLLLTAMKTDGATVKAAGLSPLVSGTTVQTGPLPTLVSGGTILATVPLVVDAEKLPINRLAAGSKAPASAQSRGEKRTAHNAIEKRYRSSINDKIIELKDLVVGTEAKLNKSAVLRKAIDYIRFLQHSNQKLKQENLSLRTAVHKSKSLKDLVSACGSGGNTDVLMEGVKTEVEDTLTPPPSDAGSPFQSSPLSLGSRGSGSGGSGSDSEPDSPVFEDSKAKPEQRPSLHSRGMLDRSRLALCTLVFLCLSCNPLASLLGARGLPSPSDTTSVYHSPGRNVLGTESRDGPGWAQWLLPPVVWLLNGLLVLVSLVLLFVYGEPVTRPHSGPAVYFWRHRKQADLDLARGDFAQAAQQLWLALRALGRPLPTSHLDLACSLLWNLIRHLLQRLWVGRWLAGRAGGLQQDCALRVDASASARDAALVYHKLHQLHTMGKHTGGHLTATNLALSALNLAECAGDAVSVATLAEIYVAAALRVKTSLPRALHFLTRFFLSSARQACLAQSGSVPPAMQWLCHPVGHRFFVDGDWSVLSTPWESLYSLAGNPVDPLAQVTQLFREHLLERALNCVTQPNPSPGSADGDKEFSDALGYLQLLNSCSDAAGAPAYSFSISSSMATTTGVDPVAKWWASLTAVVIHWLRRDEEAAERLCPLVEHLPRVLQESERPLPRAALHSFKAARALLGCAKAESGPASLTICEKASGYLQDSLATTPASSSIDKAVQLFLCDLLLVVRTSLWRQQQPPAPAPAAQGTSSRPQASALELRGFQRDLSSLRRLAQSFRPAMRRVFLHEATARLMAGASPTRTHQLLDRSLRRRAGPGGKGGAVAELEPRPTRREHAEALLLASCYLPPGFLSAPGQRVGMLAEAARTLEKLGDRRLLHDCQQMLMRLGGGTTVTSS
Method in brief: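 HepG2 cells pretreated 1 h with MG-132 at […]. Medium then switched to MG-132 plus vehicle or compound at […] for 4 h. SREBPs detected in lysates by Western blot.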

[11] = Clearance in Sprague-Dawley rat at 1 mg/kg, iv measured upto 12 hrs by LC-MS/MS analysis; format: ADME, organism-based; conditions: in vivo; method in brief: as §2
[12] = MRT (0 to infinity) in Sprague-Dawley rat at 10 mg/kg, po measured upto 24 hrs by LC-MS/MS analysis; format: ADME, organism-based; conditions: in vivo; method in brief: as §2
Mus musculus [13] = assay: Hypolipidemic activity in high fat diet-induced C57BL/6J mouse assessed as reduction in serum TG level at 170 to 340 mg/kg, po administered daily for 6 weeks; format: functional, organism-based; conditions: dose 170-340 mg/kg; method in brief: as §1
Mus musculus [14] = assay: […] activity in high fat diet-induced C57BL/6J mouse assessed as reduction in LDLR mRNA level in liver at 170 to 340 mg/kg, po administered daily for 6 weeks by qRT-PCR analysis; format: functional, organism-based; conditions: dose 170-340 mg/kg; method in brief: as §1
Mus musculus [15] = assay: Hypolipidemic activity in high fat diet-induced C57BL/6J mouse assessed as reduction in lipid accumulation in liver at 170 to 340 mg/kg, po administered daily for 6 weeks by Oil Red O staining based assay; format: functional, organism-based; conditions: dose 170-340 mg/kg; method in brief: as §1
[16] = Toxicity in high fat diet-induced C57BL/6J mouse assessed as change in lung morphology at 170 to 340 mg/kg, po administered for 6 weeks by H and E staining-based assay; format: organism-based; conditions: in vivo, 1008 h, dose 170-340 mg/kg; method in brief: as §1

Q: Which Activity [1] does the source give for `COc1ccc2c(c1OCC1CCCCC1)CN1CCc3cc4c(cc3C1C2)OCO4` (configuration not stated) here?
A: Its Activity is “Toxic”.

Q: And the Activity [2]?
A: The Activity was “Toxic”.

Q: What about the Activity (Mus musculus [3]) of the same compound?
A: The Activity was “Active”.

Q: What about the MRT inf [4] of the same compound?
A: Its MRT inf is 3.18 h.

Q: What about the Activity [5] of the same compound?
A: Its Activity is “Non-Toxic”.

Q: What about the Activity (Mus musculus [6]) of the same compound?
A: The Activity was “Active”.

Q: What about the Activity (HepG2) of the same compound?
A: Its Activity is “Active”.

Q: And the Activity (Mus musculus [7])?
A: The Activity was “Active”.

Q: What about the Activity (Mus musculus [8]) of the same compound?
A: Its Activity is “Active”.

Q: And the Activity (Mus musculus [9])?
A: The Activity was “Active”.

Q: And the Activity [10]?
A: Its Activity is “inactive”.

Q: What about the clearance [11] of the same compound?
A: Its clearance is 25.8 mL/min/kg.

Q: And the MRT inf [12]?
A: The MRT inf was 8.03 h.

Q: What about the Activity (Mus musculus [13]) of the same compound?
A: The Activity was “Active”.

Q: What about the Activity (Mus musculus [14]) of the same compound?
A: The Activity was “Active”.

Q: And the Activity (Mus musculus [15])?
A: Its Activity is “Active”.

Q: And the Activity [16]?
A: Its Activity is “Non-Toxic”.
